Measured values gathered from unrelated publications.
Each line is one published result; the experiments were not run side by side.
Target: Serine/threonine-protein kinase ICK (CILK1, Homo sapiens, UniProt Q9UPZ9)
Sequence (Q9UPZ9 1-632, as in one of the studies): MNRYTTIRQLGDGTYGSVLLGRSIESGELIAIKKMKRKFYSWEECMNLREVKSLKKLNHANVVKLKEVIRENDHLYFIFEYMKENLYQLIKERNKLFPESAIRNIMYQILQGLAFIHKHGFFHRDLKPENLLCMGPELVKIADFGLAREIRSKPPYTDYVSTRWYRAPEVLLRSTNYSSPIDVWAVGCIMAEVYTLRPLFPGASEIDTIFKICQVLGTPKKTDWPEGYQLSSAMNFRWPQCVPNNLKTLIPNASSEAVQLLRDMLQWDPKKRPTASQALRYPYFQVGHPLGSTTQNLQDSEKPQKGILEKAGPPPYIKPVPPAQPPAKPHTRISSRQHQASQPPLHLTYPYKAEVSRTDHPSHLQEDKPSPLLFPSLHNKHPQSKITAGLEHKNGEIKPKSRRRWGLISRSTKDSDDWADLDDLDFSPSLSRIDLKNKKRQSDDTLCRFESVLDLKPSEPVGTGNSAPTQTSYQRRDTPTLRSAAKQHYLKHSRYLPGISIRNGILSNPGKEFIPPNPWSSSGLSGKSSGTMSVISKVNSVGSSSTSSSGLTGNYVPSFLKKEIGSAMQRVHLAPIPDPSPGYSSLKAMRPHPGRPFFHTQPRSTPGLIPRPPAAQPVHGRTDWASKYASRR

SMILES | assay | conditions | remaining binding
COc1cnc(Nc2cccc(S(N)(=O)=O)c2)nc1N1CCN(c2ccccc2)C(=O)C1 | binding, competition with immobilised ligand | 1 µM | 75%
C[C@H]1CCN(c2nccc(-c3cnn4ncccc34)n2)C1 | binding | 1 µM | 64%
FC(F)(F)Oc1cccc(-c2cnc3ccc(-c4ccncc4)nn23)c1 | cell-free assay, competition with immobilised ligand | 5 µM | 4.5%
CNC(=O)[C@@H]1CC[C@@H](n2c(-c3ccc4cnccc4c3)nc3ccc(C(=O)NCc4cccc(C(N)=O)c4)cc32)C1 | binding, competition with immobilised ligand | 1 µM | 100%
N[C@H]1CCN(c2nccc(-c3cnn4ncccc34)n2)C1 | binding | 1 µM | 100%
c1cncc(-c2cccc(Nc3nccc(NC4CCCCC4)n3)c2)c1 | binding, competition with immobilised ligand | 10 µM | 50%
O=C(c1ccc(Nc2ncc(Cl)c(-c3cc4ccccc4s3)n2)cc1)N1CCC(N2CCCC2)CC1 | binding, competition with immobilised ligand | 1 µM | 57%
O=C(NCC1CCOCC1)c1n[nH]cc1NC(=O)c1c(F)cccc1F | binding, competition with immobilised ligand | 1 µM | 5.7%
CN(CCCC(F)(F)F)c1nccc(-c2cnn3ncccc23)n1 | binding | 1 µM | 100%
CN([C@@H]1CCc2c(CC(=O)O)c3ccccc3n2C1)S(=O)(=O)c1ccc(F)cc1 | cell-free assay, competition with immobilised ligand | 1 µM | 100%
O=C(c1ccc(Nc2nccc(-c3cc4ccccc4s3)n2)cc1)N1CCC(N2CCCC2)CC1 | binding, competition with immobilised ligand | 1 µM | 74%
C[C@@]1(Cc2ccc(C#N)cc2)C(=O)N(c2cc(Cl)cc(Cl)c2)c2ncc(C(=O)NC3(c4nc(C5CCC5)no4)CC3)n21 | cell-free assay, competition with immobilised ligand | 1 µM | 100%
Cc1cnn2ncc(-c3ccnc(N(C)C)n3)c2c1 | binding | 1 µM | 82%
CNC(=O)Nc1ccc2c(c1)[C@@]1(CC2)OC(=O)N(CC(=O)N(Cc2ccc(F)cc2)[C@@H](C)C(F)(F)F)C1=O | binding, competition with immobilised ligand | 1 µM | 67%
CN(c1nccc(-c2cnn3ncccc23)n1)C1CC1 | binding | 1 µM | 100%
CNCc1ccccc1-c1csc([C@H](C)Nc2nc(C)nc3cc(OC)c(OC)cc23)c1 | cell-free assay, competition with immobilised ligand | 1 µM | 86%
O=C(NCCCN1CCOCC1)c1ccc(Nc2nccc(-c3cc4ccccc4s3)n2)cc1 | binding, competition with immobilised ligand | 1 µM | 64%
O=C(Nc1cccnn1)N1CC(C/C=C/c2cncc(Oc3ccc(C(F)(F)F)cn3)n2)C1 | cell-free assay, competition with immobilised ligand | 1 µM | 80%
COc1ccnn2ncc(-c3ccnc(N(C)C)n3)c12 | binding | 1 µM | 74%
COc1cccc(CNC(=O)c2nc3scc(COCc4ccc(C(=O)O)cc4)c3c(=O)[nH]2)c1 | cell-free assay, competition with immobilised ligand | 1 µM | 66.1%
C=CC(=O)N1CCC(C(=O)NCC(=O)N2CCN(c3nc(-c4cnc(N)nc4C(F)F)nc(N4CCOCC4)n3)CC2)CC1 | binding, competition with immobilised ligand | 1 µM | 95%
